Measurements from ChEMBL document CHEMBL1137562, “Synthesis and structure-activity relationships of 16-modified analogs of 2-methoxyestradiol” (Bioorg Med Chem, 2007).

How the values were obtained:
MDA-MB-231 = test: Antiproliferative activity against human MDA-MB-231 cells after 48 hrs; format: functional, cell-based; conditions: MDA-MB-231, 48 h
Summary of the method: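 MDA-MB-231 cells kept in DMEM with 10% FBS, 2 mM L-glutamine and penicillin/streptomycin, plated at 2000 cells/well and left to attach overnight. Cells were exposed to increasing concentrations for 48 h. Proliferation was read as DNA synthesis by colorimetric BrdU ELISA. Triplicates in at least two independent experiments, reported as mean ±SD.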

MCF7 = test: Antiproliferative activity against human MCF7 cells after 8 to 10 days relative to 2-methoxyestradiol; format: functional
Summary of the method: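 Estrogen-dependent MCF-7 cells (passage 60–90) plated at 20–30,000 cells/well and left overnight. Cells were washed and starved 3 days in phenol red-free IMEM with 2% charcoal-dextran-stripped FBS, then treated with increasing concentrations in the same medium, refreshed every 2–3 days. Cells were Coulter-counted after 8 or 10 days. Triplicates in at least two independent experiments; stimulation index relative to 2-methoxyestradiol (1.00).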

HUVEC = test: Antiproliferative activity against human HUVECs after 48 hrs; format: cell-based
Summary of the method: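 HUVEC kept in EGM, plated at 5000 cells/well and left to attach overnight. Cells were exposed to increasing drug concentrations for 48 h at 37 °C. DNA synthesis was read by colorimetric BrdU ELISA. Each concentration was run in triplicate in at least two independent experiments, reported as mean ±SD.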

| SMILES | IC50 (MDA-MB-231) [µM] | Activity (MCF7) | IC50 (HUVEC) [µM] |
| --- | --- | --- | --- |
| COc1cc2c(cc1O)CC[C@@H]1[C@@H]2CC[C@]2(C)[C@@H](O)[C@H](C)C[C@@H]12 | 0.74 | 2.07 | 0.35 |
| COc1cc2c(cc1O)CC[C@@H]1[C@@H]2CC[C@]2(C)[C@@H](O)[C@H](CN(C)C)C[C@@H]12 | 22.7 | 1.43 | 36.8 |
| COc1cc2c(cc1O)CC[C@@H]1[C@@H]2CC[C@]2(C)[C@@H](O)CC[C@@H]12 [2-METHOXYESTRADIOL] | 1 |  | 0.84 |
| CC[C@@H]1C[C@H]2[C@@H]3CCc4cc(O)c(OC)cc4[C@H]3CC[C@]2(C)[C@H]1O | 3.59 | 1.09 | 1.35 |
| COc1cc2c(cc1O)CC[C@@H]1[C@@H]2CC[C@]2(C)[C@@H](O)[C@@H](CO)C[C@@H]12 | 6.09 | 1.14 | 6.36 |
| COc1cc2c(cc1O)CC[C@@H]1[C@@H]2CC[C@]2(C)[C@@H](O)[C@H](CC(C)C)C[C@@H]12 | 38.3 | 0.41 | 7.15 |
| COc1cc2c(cc1O)CC[C@@H]1[C@@H]2CC[C@]2(C)[C@@H](O)[C@@H](C)C[C@@H]12 | 2.4 | 1.62 | 2.26 |

The next lines start with results.

| IC50 (MDA-MB-231) [µM] | SMILES | Activity (MCF7) | IC50 (HUVEC) [µM] |
| --- | --- | --- | --- |
| 37.9 | CCCC[C@H]1C[C@H]2[C@@H]3CCc4cc(O)c(OC)cc4[C@H]3CC[C@]2(C)[C@H]1O | 0.82 | 8.17 |
| 45.1 | CCC[C@H]1C[C@H]2[C@@H]3CCc4cc(O)c(OC)cc4[C@H]3CC[C@]2(C)[C@H]1O | 0.93 | 17.1 |
| 35.1 | CCC[C@@H]1C[C@H]2[C@@H]3CCc4cc(O)c(OC)cc4[C@H]3CC[C@]2(C)[C@H]1O | 0.83 | 6.55 |
| 27.9 | CCCC[C@@H]1C[C@H]2[C@@H]3CCc4cc(O)c(OC)cc4[C@H]3CC[C@]2(C)[C@H]1O | 0.73 | 18.2 |
| 4.26 | COc1cc2c(cc1O)CC[C@@H]1[C@@H]2CC[C@]2(C)[C@@H](O)[C@H](CO)C[C@@H]12 | 0.93 | 2.92 |
